Experiments:
[1] = Cmax in C57 Black mouse liver at 10 mg/kg, iv; format: ADME, organism-based; design: route intravenous, dose 10 mg/kg
How it was run: (§1)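 Male C57BL/6 mice were given a single 10 mg/kg dose either intravenously or orally. The oral and IV solutions were formulated in 10% DMSO, 10% cremaphor and 80% saline. Concentrations in plasma and in the tissues collected were determined after dosing, with n = 3 per route. Values are given as mean ± SEM.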

[2] = Half life in mouse microsomes at 1 uM up to 120 mins by HPLC/MS-MS analysis; format: ADME, Microsome
[3] = AUCall in C57 Black mouse kidney at 10 mg/kg, iv; format: ADME, organism-based; design: dose 10 mg/kg; how it was run: as §1
[4] = AUClast in C57 Black mouse kidney at 10 mg/kg, iv; format: ADME, organism-based; design: route intravenous, time 0 - last, dose 10 mg/kg; how it was run: as §1
[5] = Half life in C57 Black mouse kidney at 10 mg/kg, iv; format: ADME, organism-based
How it was run: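 Male C57BL/6 mice (n = 3) dosed at 10 mg/kg by IV or oral (PO) route. Dosing solutions were formulated in 10% DMSO, 10% cremaphor and 80% saline. Compound levels were measured in plasma and tissues over time, and values are given as mean ± SEM.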

[6] = AUCall in C57 Black mouse kidney at 10 mg/kg, po; format: ADME, organism-based; design: dose 10 mg/kg; how it was run: as §1
C2C12 = assay: Induction of glucose uptake in mouse C2C12 cells assessed as [3H]2-deoxyglucose uptake preincubated for 16 hrs followed by followed by [3H]2-deoxyglucose addition and measured after 10 mins by liquid scintillation counting method; format: functional
How it was run: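 C2C12 mouse myoblasts were grown in high-glucose DMEM with 10% FBS. At 80% confluence they were differentiated into myotubes with 2% horse serum. Myotubes were exposed to compound (10 µM) for 16 h in medium with 0.1% horse serum, then washed with KRB pH 7.4 and given 1 µCi/mL [3H]-2-deoxyglucose for 10 min at 37 °C. After ice-cold washes and 0.1% SDS lysis, scintillation counts were normalised to BCA protein. Results are fold change vs DMSO, mean ± SEM, one-way ANOVA.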

[7] = Intrinsic clearance in human microsomes at 1 uM up to 120 mins by HPLC/MS-MS analysis; format: ADME, Microsome
[8] = Intrinsic clearance in mouse microsomes at 1 uM up to 120 mins by HPLC/MS-MS analysis; format: ADME, Microsome
[9] = AUCall in C57 Black mouse plasma at 10 mg/kg, iv; format: ADME, organism-based; design: dose 10 mg/kg; how it was run: as §1
[10] = AUCinfinity in C57 Black mouse plasma at 10 mg/kg, iv; format: ADME, organism-based; design: route intravenous, time infinity, dose 10 mg/kg; settings: in vivo; how it was run: as §1
[11] = AUClast in C57 Black mouse brain at 10 mg/kg, iv; format: ADME, organism-based; design: time 0 - last, route intravenous, dose 10 mg/kg; how it was run: as §1
[12] = AUCinfinity in C57 Black mouse brain at 10 mg/kg, iv; format: ADME, organism-based; design: time infinity, route intravenous, dose 10 mg/kg; how it was run: as §1
[13] = Apparent permeability in MDCK-MDR1 cells at 10 uM after 30 mins by LC-MS/MS analysis; format: ADME, cell-based, Canis lupus familiaris; settings: dog
How it was run: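 Test article was taken from a 10 mM DMSO stock and diluted in DMEM to a final 10 µM donor solution, with 10 µM propranolol as internal standard. It was applied to hMDR1-MDCK monolayers on filters. Transfer to the receiver compartment was measured over 30 min in both directions, apical-to-basolateral and basolateral-to-apical. Quantification was by LC-MS/MS, n = 3.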

[14] = Stability in human plasma assessed as parent compound remaining at 1 uM after 2 hrs by HPC-MS/MS analysis; format: ADME, cell-free; settings: read-out: Stabilty
How it was run: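 Buffer containing test compound at 1 µM was mixed with human or mouse blood plasma and incubated at 37 °C for 60–120 min. Parent compound remaining gave the plasma half-life and the percentage stable at 2 h.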

Compound `O=C(CCCc1cccs1)N1CCN(c2ccc(C(F)(F)F)cc2)CC1` has a Cmax [1] of 1.83 µg/mL, a half-life at 1 µM [2] of 6 min and an AUC [3] of 0.32 µg·h/mL. It also gave an AUC(0-t) [4] of 0.32 µg·h/mL, a half-life [5] of 45.6 min and an AUC [6] of 1.22 µg·h/mL. For the same compound, the “fold change (FC)” value (C2C12) was 2.57, the microsomal CLint at 1 µM [7] was 116 µL/min/mg and the microsomal CLint at 1 µM [8] was 226 µL/min/mg. For the same compound, the AUC [9] was 0.24 µg·h/mL, the AUC [10] was 0.244 µg·h/mL and the AUC(0-t) [11] was 0.246 µg·h/mL. The AUC(0-inf) [12] was 0.253 µg·h/mL, the Papp at 0.5 h, 10 µM [13] was 271 nm/s and the remaining at 2 h, 1 µM [14] was 80%.

— ChEMBL document CHEMBL4765370, “Design, synthesis, and biological evaluation of aryl piperazines with potential as antidiabetic agents via the stimulation of glucose uptake and inhibition of NADH:ubiquinone oxidoreductase” (Eur J Med Chem, 2020)
